# Data: ChEMBL document CHEMBL4145455, “Design, synthesis and evaluation of novel phenyl propionamide derivatives as non-nucleoside hepatitis B virus inhibitors” (Eur J Med Chem, 2018)
# Tests used:
# Hepatitis B virus [1] = assay: Antiviral activity against lamivudine/entecavir resistant HBV harboring reverse transcriptase L180M/M204V/T184L mutant infected in human HepG2 cells assessed as inhibition of viral DNA replication at 100 uM after 72 hrs by RT-PCR method relative to control; settings: HepG2, 72 h
# Hepatitis B virus [2] = assay: Antiviral activity against HBV infected in human HepG2(2.2.15) cells assessed as inhibition of viral DNA replication after 6 days by RT-PCR method; format: functional, organism-based; settings: HepG2 2.2.15, 144 h
# Outline: (§1)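 HepG2 2.2.15 cells (stable HBV genome; DMEM, 10% FBS, G418 0.38 mg/mL) seeded 2×10^5/well, recovered 24 h, then compound in assay medium (single 20 or 4 μM, or dose series for IC50), medium changed every 2 days; after 6 days HBV DNA extracted and quantified by real-time PCR. Mean ± SD, ≥3 independent experiments in duplicate.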
# Hepatitis B virus [3] = assay: Antiviral activity against lamivudine/entecavir resistant HBV harboring reverse transcriptase L180M/M204V/T184L mutant infected in human […] after 72 hrs by RT-PCR method; format: functional, organism-based
# Outline: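 HepG2 cells (2×10^5 per well) were plated, incubated overnight, then transiently transfected for 24 h with a plasmid carrying the full HBV genome with rtL180M + rtM204V + rtT184L. Medium was discarded, cells washed with PBS, then treated across a dose range in fresh medium for 72 h. Intracellular HBV DNA replicative intermediate was quantified by real-time PCR. IC50 is 50% inhibition of DNA replication.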
# Hepatitis B virus [4] = assay: Antiviral activity against HBV infected in human HepG2(2.2.15) cells assessed as inhibition of intracellular viral pregenomic RNA expression at 1 uM after 6 days by TRIzol reagent based RT-PCR method relative to control; format: functional; settings: HepG2 2.2.15, 144 h
# Outline: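 HepG2 2.2.15 cells at 6×10^5 per well treated 6 days at 1 μM; total cellular RNA extracted and intracellular HBV pgRNA quantified by real-time PCR.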
# [5] = Selectivity index, ratio of CC50 for human HepG2(2.2.15) cells to IC50 for antiviral activity against HBV infected in human HepG2(2.2.15) cells assessed as inhibition of viral DNA replication; format: toxicity, cell-based; settings: read-out: Ratio CC50/IC50
# Outline: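 SI calculated as CC50 (72 h MTT, HepG2 2.2.15) divided by IC50 for inhibition of HBV DNA replication measured by real-time PCR.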
# [6] = Selectivity index, ratio of CC50 for human HepG2(2.2.15) cells to IC50 for antiviral activity against lamivudine/entecavir resistant HBV harboring reverse transcriptase L180M/M204V/T184L mutant infected in human HepG2(2.2.15) cells; format: toxicity, cell-based; settings: read-out: Ratio CC50/IC50
# Outline: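 SI = CC50/IC50. CC50 comes from HepG2 2.2.15 cells grown to confluence and treated for 72 h, with MTT absorbance at 490 nm relative to untreated cells, in triplicate. IC50 comes from mutant-plasmid-transfected HepG2 cells treated for 72 h, with HBV DNA measured by real-time PCR.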
# Hepatitis B virus [7] = assay: Antiviral activity against HBV infected in human […] cells assessed as inhibition of viral DNA replication at 100 uM after 72 hrs by RT-PCR method relative to control; format: functional
# Outline: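 HepG2 cells (2×10^5/well) transfected overnight-plated, 24 h with plasmid carrying wild-type or rtL180M+rtM204V+rtT184L resistant HBV; after PBS wash, fresh medium with lamivudine 100 μM, entecavir 10 μM, or test compounds 1 μM (one at 10 μM) for 72 h; replicative intermediate HBV DNA measured by real-time PCR.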
# Hepatitis B virus [8] = assay: Antiviral activity against HBV infected in human HepG2(2.2.15) cells assessed as inhibition of viral DNA replication at 20 uM after 6 days by RT-PCR method relative to control; format: functional; settings: HepG2 2.2.15, 144 h
# Outline: as §1
# [9] = Cytotoxicity against human HepG2(2.2.15) cells assessed as reduction in cell viability after 72 hrs by MTT assay; format: cell-based
# Outline: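 Confluent HepG2 2.2.15 cells exposed to graded compound concentrations for 72 h alongside untreated controls on each plate; viability by MTT uptake, absorbance 490 nm relative to untreated cells; CC50 = concentration killing 50% of cells. Three replicates.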
smiles,measurement,setting,value
Nc1ccn([C@@H]2CS[C@H](CO)O2)c(=O)n1 [LAMIVUDINE],inhibition at 100 µM,Hepatitis B virus [1],19.4%
same,IC50,Hepatitis B virus [2],< 0.1 µM
same,IC50,Hepatitis B virus [3],> 100 µM
same,inhibition at 1 µM,Hepatitis B virus [4],0.81%
same,selectivity ratio,[5],> 1000
same,selectivity ratio,[6],< 1
same,inhibition at 100 µM,Hepatitis B virus [7],94.3%
same,inhibition at 20 µM,Hepatitis B virus [8],92.7%
same,CC50 at 72 h,[9],> 100 µM
